Reference: ChEMBL document CHEMBL4808168, “The Discovery of Two Novel Classes of 5,5-Bicyclic Nucleoside-Derived PRMT5 Inhibitors for the Treatment of Cancer” (J Med Chem, 2021)
In brackets after ≈: the same amount, converted by molar mass.

Experiments:
[1] = Unbound clearance in rat; format: ADME; settings: in vivo
[2] = Solubility of the compound in FaSSIF at pH 7 at 200 uM incubated for 24 hrs by UV-vis detection based HPLC analysis; format: physicochemical
[3] = Solubility of the compound in […] at pH 2 at 200 uM incubated for 24 hrs by UV-vis detection based HPLC analysis; format: physicochemical
In short: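 10 mM DMSO stock added to 10 mM potassium phosphate buffer at pH 2 or pH 7, or FaSSIF pH 6.5, to 200 μM total; 24 h equilibration, filtration, then reverse-phase HPLC with UV–vis detection.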

[4] = molecular target: Protein arginine N-methyltransferase 5 (Homo sapiens, UniProt O14744); assay: Inhibition of PRMT5 (unknown origin) assessed as inhibition of symmetric dimethylation of arginine incubated for 3 days by fluorescence based cellular target engagement assay
Sequence of Protein arginine N-methyltransferase 5 (O14744 whole entry): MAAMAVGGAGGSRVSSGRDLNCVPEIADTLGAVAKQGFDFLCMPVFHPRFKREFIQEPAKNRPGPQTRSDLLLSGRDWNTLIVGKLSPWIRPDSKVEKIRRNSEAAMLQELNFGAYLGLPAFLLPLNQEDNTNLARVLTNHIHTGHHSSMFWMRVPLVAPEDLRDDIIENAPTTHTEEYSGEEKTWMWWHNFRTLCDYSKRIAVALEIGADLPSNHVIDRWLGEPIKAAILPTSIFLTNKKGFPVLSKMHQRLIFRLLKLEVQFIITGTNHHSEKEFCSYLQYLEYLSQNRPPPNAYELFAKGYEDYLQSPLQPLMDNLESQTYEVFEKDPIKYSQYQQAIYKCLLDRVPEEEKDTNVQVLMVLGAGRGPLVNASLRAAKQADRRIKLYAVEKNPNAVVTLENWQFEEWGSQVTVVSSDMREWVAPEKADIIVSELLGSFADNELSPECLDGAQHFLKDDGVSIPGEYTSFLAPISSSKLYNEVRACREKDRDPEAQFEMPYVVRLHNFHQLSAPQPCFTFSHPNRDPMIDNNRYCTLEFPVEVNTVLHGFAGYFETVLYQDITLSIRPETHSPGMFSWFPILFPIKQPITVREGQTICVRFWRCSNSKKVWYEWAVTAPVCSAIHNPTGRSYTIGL
In short: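 MCF-7 cells (4000/well, collagen-coated plates) in EMEM with 0.01 mg/mL insulin and 10% FBS; 10-point 1:3 titration from 10,000 nM; 3 days at 37 °C/5% CO2; fixed, permeabilized, anti-SDMA antibody, then Alexa488 anti-rabbit IgG plus Hoechst; nuclear fluorescence by high-content imaging versus DMSO; EC50 by four-parameter robust fit.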

[5] = MRT in rat; format: ADME; settings: in vivo
[6] = Unbound volume of distribution in rat; format: ADME; settings: in vivo
[7] = Oral bioavailability in rat; format: ADME, organism-based; settings: in vivo
[8] = tested on: Z-138; assay: Antiproliferative activity against human Z138 cells incubated for 10 days by cell titer-glo assay; format: functional, cell-based; settings: Z-138, 240 h
[9] = Plasma clearance in rat; format: ADME
[10] = Oral bioavailability in dog; format: ADME, organism-based, Canis lupus familiaris; settings: in vivo
[11] = MRT in dog; format: ADME, Canis lupus familiaris; settings: in vivo
[12] = Unbound volume of distribution in dog; format: ADME, Canis lupus familiaris; settings: in vivo
[13] = Unbound clearance in dog; format: ADME, Canis lupus familiaris; settings: in vivo
[14] = molecular target: CYP3A4 (Homo sapiens, UniProt P08684); assay: Ratio of IC50 for time dependent inhibition of CYP3A4 (unknown origin) in absence of NADPH to IC50 for time dependent inhibition of CYP3A4 (unknown origin) in presence of NADPH; settings: read-out: Ratio IC50
Sequence of CYP3A4 (P08684 whole entry): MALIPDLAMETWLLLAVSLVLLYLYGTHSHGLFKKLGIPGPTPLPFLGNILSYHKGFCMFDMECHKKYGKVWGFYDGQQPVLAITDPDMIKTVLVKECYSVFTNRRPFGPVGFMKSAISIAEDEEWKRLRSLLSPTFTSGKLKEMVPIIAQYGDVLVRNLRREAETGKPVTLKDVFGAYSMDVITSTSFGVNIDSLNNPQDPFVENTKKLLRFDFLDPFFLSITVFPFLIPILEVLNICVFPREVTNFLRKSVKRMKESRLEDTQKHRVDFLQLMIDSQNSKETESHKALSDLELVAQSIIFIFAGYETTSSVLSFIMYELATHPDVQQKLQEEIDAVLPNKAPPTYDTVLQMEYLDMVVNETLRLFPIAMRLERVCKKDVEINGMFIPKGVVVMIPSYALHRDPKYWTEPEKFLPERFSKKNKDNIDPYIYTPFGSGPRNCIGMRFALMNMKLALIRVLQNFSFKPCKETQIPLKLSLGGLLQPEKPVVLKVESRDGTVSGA

[15] = tested on: Z-138; assay: Antitumor activity against human Z138 cells implanted in CB17.SCID mouse assessed as tumor growth inhibition at […] measured at 13 days relative to control; format: functional; settings: Z-138, po, 312 h, time 13 day, read-out: TGI
[16] = tested on: Z-138; assay: Antitumor activity against human Z138 cells implanted in CB17.SCID mouse assessed as […] at 5 mg/kg, po bid measured at 13 days relative to control; format: functional; settings: Z-138, po, 312 h, time 13 day, read-out: TGI
In short: (§1)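 Female CB17.SCID mice implanted subcutaneously with 5 × 10⁶ Z138 cells; dosing began at about 100 mm³, n = 10 per group; daily PO at 10, 30 or 60 mpk QD or 5 mpk BID in 0.5% methylcellulose; tumor volume (L × W²)/2 and body weight twice weekly; %TGI at day 13 from change in tumor volume versus vehicle.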

[17] = tested on: Z-138; assay: Antitumor activity against human Z138 cells implanted in CB17.SCID mouse assessed as tumor growth inhibition at 30 mg/kg, po bid measured at 13 days relative to control; format: functional; settings: Z-138, po, 312 h, time 13 day, read-out: TGI
[18] = Toxicity in CB17.SCID mouse implanted with human Z138 cells assessed as body weight change at 10 to 60 mg/kg, po bid measured up, to 14 days relative to control; format: organism-based; settings: in vivo, 336 h, in the assay text read “po qd” for “po bid”, dose 10-60 mg/kg, time 14 day; in short: as §1
[19] = tested on: Z-138; assay: Antitumor activity against human Z138 cells implanted in CB17.SCID mouse assessed as tumor growth inhibition at 60 mg/kg, po bid measured at 13 days relative to control; format: functional; settings: Z-138, po, 312 h, time 13 day, read-out: TGI

| Compound | CL free [1] | solubility at 24 h, 200 µM [2] | solubility at 24 h, 200 µM [3] | EC50 [4] | MRT [5] | Vdu [6] | bioavailability [7] | clearance [9] | bioavailability [10] | MRT [11] | Vdu [12] | CL free [13] | EC50 [8] | IC50 shift [14] | inhibition in vivo [15] | inhibition in vivo at 5 mg/kg [16] | inhibition in vivo at 30 mg/kg [17] | Activity [18] | inhibition in vivo at 60 mg/kg [19] |
| --- | --- | --- | --- | --- | --- | --- | --- | --- | --- | --- | --- | --- | --- | --- | --- | --- | --- | --- | --- |
| Cc1nc(N)c2ccn([C@@H]3C[C@@H]4[C@H](Cc5ccc6cc(F)c(N)nc6c5)CC[C@]4(O)[C@H]3O)c2n1 | 789 mL/min/kg | 123 µM (≈ 56.9 µg/mL) | 149 µM (≈ 68.9 µg/mL) | 1.5 nM | 3.2 h | 150 L/kg | 17% | 9 mL/min/kg | – | – | – | – | 4.1 nM | – | – | – | – | – | – |
| Cc1ncnc2c1ccn2[C@@H]1C[C@@H]2[C@H](Cc3ccc4cc(F)c(N)nc4c3)CC[C@]2(O)[C@H]1O | 374 mL/min/kg | 94 µM (≈ 42.1 µg/mL) | 157 µM (≈ 70.3 µg/mL) | 0.89 nM | 1.3 h | 33 L/kg | 77% | 24 mL/min/kg | – | – | – | – | 3.5 nM | – | – | – | – | – | – |
| Cc1ncnc2c1ccn2[C@@H]1O[C@@H]2[C@@H](Oc3ccc4cc(Br)c(N)nc4c3)CC[C@]2(O)[C@H]1O | 1444 mL/min/kg | < 1 µM | 161 µM (≈ 82.5 µg/mL) | 4.7 nM | 1.6 h | 139 L/kg | 42% | 4 mL/min/kg | 44% | 4.6 h | 93 L/kg | 329 mL/min/kg | 17 nM | > 2.4 | 45% | 33% | 76% | Non-Toxic | 71% |

Second part, led by results:

| CL free [1] | solubility at 24 h, 200 µM [2] | solubility at 24 h, 200 µM [3] | EC50 [4] | MRT [5] | Vdu [6] | bioavailability [7] | clearance [9] | bioavailability [10] | MRT [11] | Vdu [12] | CL free [13] | Compound | EC50 [8] | IC50 shift [14] | inhibition in vivo [15] | inhibition in vivo at 5 mg/kg [16] | inhibition in vivo at 30 mg/kg [17] | Activity [18] | inhibition in vivo at 60 mg/kg [19] |
| --- | --- | --- | --- | --- | --- | --- | --- | --- | --- | --- | --- | --- | --- | --- | --- | --- | --- | --- | --- |
| 1476 mL/min/kg | 121 µM (≈ 56.4 µg/mL) | 164 µM (≈ 76.5 µg/mL) | 0.74 nM | 1.3 h | 29 L/kg | 19% | 25 mL/min/kg | – | – | – | – | Nc1nc2cc(C[C@@H]3CC[C@@]4(O)[C@@H]3C[C@@H](n3cc(F)c5c(N)ncnc53)[C@@H]4O)ccc2cc1F | 2.3 nM | – | – | – | – | – | – |
| 368 mL/min/kg | 25 µM (≈ 12.1 µg/mL) | 190 µM (≈ 92.1 µg/mL) | 0.84 nM | 2.5 h | 54 L/kg | 24% | 14 mL/min/kg | 45% | 9.9 h | 43 L/kg | 72 mL/min/kg | Nc1nc2cc(C[C@@H]3CC[C@@]4(O)[C@@H]3C[C@@H](n3cc(F)c5c(N)ncnc53)[C@@H]4O)cc(F)c2cc1F | 5.8 nM | – | – | – | – | – | – |
| 788 mL/min/kg | 66 µM (≈ 30.5 µg/mL) | 146 µM (≈ 67.5 µg/mL) | 0.97 nM | 1.1 h | 50 L/kg | 10% | 38 mL/min/kg | – | – | – | – | Cc1cn([C@@H]2C[C@@H]3[C@H](Cc4ccc5cc(F)c(N)nc5c4)CC[C@]3(O)[C@H]2O)c2ncnc(N)c12 | 3.7 nM | – | – | – | – | – | – |
